Experimental data collected from several papers.
Compare with care: the assays were run in different laboratories.
Target: RAC-beta serine/threonine-protein kinase (AKT2, Homo sapiens, UniProt P31751)

SMILES | effect on | mode | method | concentration | endpoint | value
N#Cc1ccc(NC(=O)Nc2ccccc2)cc1 | cell-free assay | – | competition with immobilised ligand | 25 µM | remaining binding | 92%
C#Cc1cnc(Nc2ccnc(CO)c2)nc1Nc1ccccc1S(C)(=O)=NC#N (stereo not shown) | cell-free assay | – | – | 1 µM | remaining signal | 100%
CC#CC(=O)N1CCC[C@H]1c1nc(-c2ccc(C(=O)Nc3ccccn3)cc2)c2c(N)nccn12 | enzyme activity | inhibitor | – | 1 µM | inhibition | 0%
C[C@H]1CC[C@H](n2c3cnccc3c3cnc(Nc4ccc5c(n4)CCN(C(=O)CO)C5)nc32)CC1 | cell-free assay | – | – | 1 µM | remaining signal | 100%
Cc1cc(-c2ccnc3[nH]cc(F)c23)cc(F)c1[C@@]1(O)[C@H](C)CN(C2CCS(=O)(=O)CC2)C[C@@H]1C | enzyme activity | inhibitor | – | 15 nM | remaining activity | 93%
CN1CCN(C(=O)c2ccc(NC(=O)Nc3ccc(N(C)c4ccnc(Nc5ccc(CS(C)(=O)=O)cc5)n4)cc3)cc2)CC1 | binding | – | – | 1 µM | remaining binding | 100%
COc1ccc2oc(-c3ccc4nc(N)oc4c3)c/c(=N\c3ccccc3NC(=O)CCN)c2c1 | binding | – | – | 1 µM | remaining binding | 93%
C=CC(=O)N1CCC([C@@H]2CCNc3c(C(N)=O)c(-c4ccc(Oc5ccccc5)cc4)nn32)CC1 | enzyme activity | inhibitor | – | 1 µM | inhibition | 1%
CCCCC(=O)Nc1ccc(-c2ccc3ncn(CCC)c(=O)c3c2)cn1 | binding | – | competition with immobilised ligand | 0.5 µM | remaining binding | 100%
C1=C/COCc2cc(ccc2OCCN2CCCC2)Nc2nccc(n2)-c2cccc(c2)COC/1 | binding | – | – | 0.1 µM | remaining binding | 100%
